The text below walks through data of ChEMBL document CHEMBL1649384, “Synthesis and antiproliferative activity of novel symmetrical alkylthio- and alkylseleno-imidocarbamates” (Eur J Med Chem, 2011).

One series concerns MCF7. The series is described as follows: Cytotoxicity against human MCF7 cells after 72 hrs by MTT assay. As to conditions: MCF7, 72 h. It is filed as functional. The procedure, abridged:
(§1)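 Cells seeded per well: Hep-G2 1×10⁴, HT-29 4×10³, K-562 4×10³, MCF-7 1.2×10⁴, MCF-10A 7×10³, PC-3 2×10³. MCF-10A were grown in supplemented MEBM at 37 °C, 5% CO₂. Five concentrations were tested between 0.01 and 100, with 72 h exposure. Formazan was read by A590. GI₅₀ was taken relative to untreated controls, from at least three independent experiments.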

The next series concerns HepG2. The series is described as follows: Cytotoxicity against human HepG2 cells after 72 hrs by MTT assay. As to conditions: HepG2, 72 h; for CC50: read-out: LC50 (the source's name). It is filed as functional. The procedure, abridged:
as §1

The nature of series [1]: Cytotoxicity against human MCF10A cells after 72 hrs by MTT assay. As to conditions: for GI50 at 72 h: MCF10A cells; for LC50 / TGI: mcf-10a, 72 h. It is filed as cell-based, MCF-10A. An outline of the steps: as §1
In a further series the test system is PC-3. Description: Cytotoxicity against human PC3 cells after 72 hrs by MTT assay. The series is classed as functional. Particulars: PC-3, 72 h; for CC50: read-out: LC50 (the source's name). The procedure, abridged:
as §1

Another series has as its system K562. Description: Cytotoxicity against human K562 cells after 72 hrs by MTT assay. The series is classed as functional. As to conditions: K562, 72 h; for CC50: read-out: LC50 (the source's name). An outline of the steps:
as §1

For another series, the system named is HT-29. The series is described as follows: Cytotoxicity against human HT-29 cells after 72 hrs by MTT assay. It is filed as functional. As to conditions: HT-29, 72 h; for CC50: read-out: LC50 (the source's name). An outline of the steps:
as §1

Turning to `O=C(/N=C(/NC(=O)c1ccco1)[Se]Cc1ccccc1)c1ccco1`, the GI50 is 8.8 µM with MCF7; 7.65 µM in the series with HepG2; 30.5 µM in the series on PC-3; 9.53 µM in the series with K562; 7.19 µM in the series on HT-29. Besides, the median lethal concentration (LC50) (in the series on MCF7; in series [1]) was > 100 µM in each case. For the same molecule, the TGI came out at 58 µM with MCF7; 39.5 µM with HepG2; 57.98 µM in series [1]; 57.6 µM with PC-3; 44.2 µM in the series with K562; 89.1 µM with HT-29. The CC50 turned out to be 76.5 µM in the series with HepG2, 84.8 µM with PC-3, 80.6 µM with K562 and 89.1 µM in the series with HT-29. For the same molecule, the GI50 at 72 h in series [1] amounted to 8.8 µM.
`O=C(/N=C(/NC(=O)c1c2ccccc2nc2ccccc12)[Se]Cc1ccccc1)c1c2ccccc2nc2ccccc12`: the GI50 in the series on MCF7 amounted to 53.7 µM; in the series with HepG2, 30.4 µM; in the series on PC-3, 42.3 µM; in the series with K562, 9.6 µM; in the series on HT-29, 26.9 µM. In addition, the LC50 (in the series with MCF7; in series [1]) was > 100 µM throughout. The TGI in the series on MCF7 was 88.1 µM; in the series with HepG2 it was 64.5 µM; in series [1], 88.14 µM; in the series with PC-3 it was 77.4 µM; in the series with K562, 44.5 µM; with HT-29, > 100 µM. The CC50 in the series with HepG2 was 98.5 µM; with PC-3, > 100 µM; in the series on K562, 80.7 µM; with HT-29 it was > 100 µM. In series [1], growth was halved (GI50 at 72 h) at 53.7 µM.
As for `CS/C(=N\C(=O)c1sccc1Cl)NC(=O)c1sccc1Cl`, the GI50 amounted to 10.3 µM in the series on MCF7; 65.2 µM with HepG2; 24.7 µM in the series with PC-3; 37 µM in the series with K562; 35.6 µM in the series on HT-29. Further, the LC50 is > 100 µM in the series with MCF7 and 64.11 µM in series [1]. The TGI was 57.1 µM in the series on MCF7; > 100 µM in the series on HepG2; 23.72 µM in series [1]; 57.4 µM with PC-3; 78.9 µM in the series on K562; > 100 µM with HT-29. Further, the CC50 in the series on HepG2 is > 100 µM; in the series with PC-3, 90.1 µM; in the series on K562, > 100 µM; with HT-29, > 100 µM. This molecule returned a GI50 at 72 h in series [1] of 0.09 µM.
For the molecule `CS/C(=N\C(=O)c1ccno1)NC(=O)c1ccno1`, the 50% growth inhibitory concentration (GI50) in the series with MCF7 was 77.8 µM; in the series with HepG2, > 100 µM; with PC-3, 99.2 µM; with K562, > 100 µM; in the series with HT-29, > 100 µM. The LC50 (with MCF7; in series [1]) was > 100 µM in each case. Besides, the total growth inhibition concentration (TGI) (with MCF7; in the series with HepG2; in series [1]; with PC-3; in the series with K562; in the series with HT-29) was > 100 µM in each case. Moreover, the CC50 in the series with HepG2, in the series on PC-3, with K562 and in the series on HT-29 was > 100 µM throughout. This molecule also registered a GI50 at 72 h in series [1] of 16.9 µM.
On to `O=C(/N=C(/NC(=O)c1cnc2ccccc2c1)[Se]Cc1ccccc1)c1cnc2ccccc2c1`, for which the GI50 in the series on MCF7 was 23.6 µM; in the series on HepG2, 8.54 µM; in the series with PC-3 it was 34.8 µM; in the series on K562, 29.3 µM; with HT-29 it was 26.1 µM. The 50% lethal concentration (LC50) (in the series on MCF7; in series [1]) was > 100 µM each time. Also, the concentration for total growth inhibition (TGI) in the series on MCF7 is > 100 µM; in the series on HepG2 it was 48.9 µM; in series [1], > 100 µM; with PC-3 it was > 100 µM; in the series with K562, 72.6 µM; in the series with HT-29 it was > 100 µM. For the same molecule, the CC50 is 90.3 µM with HepG2, > 100 µM with PC-3, > 100 µM in the series on K562 and > 100 µM in the series with HT-29. The molecule also showed a GI50 at 72 h in series [1] of 23.6 µM.
In the case of `CS/C(=N\C(=O)c1cnc2ccccc2c1)NC(=O)c1cnc2ccccc2c1`, the concentration for 50% growth inhibition (GI50) in the series on MCF7 was 23.9 µM; in the series with HepG2 it was 57.6 µM; with PC-3, 76.3 µM; with K562, 65.8 µM; with HT-29, > 100 µM. Besides, the LC50 in the series with MCF7 was > 100 µM; in series [1], 82.19 µM. The total growth inhibition concentration (TGI) is > 100 µM with MCF7; > 100 µM in the series with HepG2; 42.17 µM in series [1]; > 100 µM in the series with PC-3; > 100 µM in the series on K562; > 100 µM in the series on HT-29. Besides, the CC50 in the series on HepG2, in the series with PC-3, with K562 and in the series with HT-29 was > 100 µM throughout. The 50% growth inhibitory concentration (GI50) at 72 h in series [1] is 0.5 µM.
In the case of `O=C(/N=C(/NC(=O)c1sccc1Cl)[Se]Cc1ccccc1)c1sccc1Cl`, the GI50 with MCF7 was found to be 3.68 µM; in the series on HepG2, 4.42 µM; in the series with PC-3 it was 52.7 µM; in the series on K562, 7.63 µM; in the series with HT-29 it was 6.51 µM. The 50% lethal concentration (LC50) (in the series with MCF7; in series [1]) was > 100 µM throughout. Moreover, the TGI is 28.3 µM in the series with MCF7; 45.5 µM with HepG2; 28.33 µM in series [1]; > 100 µM in the series on PC-3; 95.8 µM in the series on K562; > 100 µM in the series with HT-29. In addition, the CC50 in the series on HepG2, in the series with PC-3, in the series on K562 and in the series with HT-29 was > 100 µM throughout. This molecule also returned a 50% growth inhibitory concentration (GI50) at 72 h in series [1] of 3.68 µM.
Take `O=C(/N=C(/NC(=O)c1cc(-c2ccccc2)nc2ccccc12)[Se]Cc1ccccc1)c1cc(-c2ccccc2)nc2ccccc12`: the 50% growth inhibitory concentration (GI50) is 8.46 µM in the series on MCF7; 25.8 µM in the series on HepG2; 39.3 µM with PC-3; 9.06 µM in the series on K562; 6.07 µM in the series with HT-29. Besides, the median lethal concentration (LC50) in the series with MCF7 was 97 µM; in series [1], 97.04 µM. The TGI with MCF7 was 45.6 µM; in the series with HepG2 it was 52.4 µM; in series [1], 45.56 µM; with PC-3, 97.1 µM; in the series on K562, 47.4 µM; with HT-29, > 100 µM. Also, the CC50 is 78.9 µM in the series with HepG2, > 100 µM with PC-3, 88.9 µM with K562 and > 100 µM in the series with HT-29. Besides, the GI50 at 72 h in series [1] was determined as 8.46 µM.
As to `CS/C(=N\C(=O)c1ccco1)NC(=O)c1ccco1`, the concentration for 50% growth inhibition (GI50) was 56.1 µM with MCF7; > 100 µM with HepG2; 56.2 µM in the series with PC-3; 64.8 µM in the series with K562; 77.1 µM with HT-29. For the same molecule, the LC50 in the series with MCF7 was > 100 µM; in series [1], 85.69 µM. The concentration for total growth inhibition (TGI) in the series with MCF7 was > 100 µM; in the series with HepG2 it was > 100 µM; in series [1] it was 46.52 µM; in the series on PC-3 it was > 100 µM; with K562 it was > 100 µM; with HT-29, > 100 µM. Also, the CC50 in the series with HepG2, in the series with PC-3, in the series with K562 and in the series on HT-29 was > 100 µM throughout. In addition, growth in series [1] was halved (GI50 at 72 h) at 8.22 µM.
For `O=C(/N=C(/NC(=O)c1cccs1)[Se]Cc1ccccc1)c1cccs1`, the GI50 was determined as 72.5 µM in the series with MCF7; 34.7 µM in the series with HepG2; 49.9 µM in the series with PC-3; 29.5 µM in the series on K562; 55.1 µM in the series with HT-29. The LC50 (in the series on MCF7; in series [1]) was > 100 µM each time. The TGI in the series with MCF7 is > 100 µM; with HepG2 it was 58.1 µM; in series [1], > 100 µM; with PC-3 it was > 100 µM; with K562 it was 58.5 µM; in the series with HT-29, > 100 µM. The CC50 was 81.5 µM in the series on HepG2, > 100 µM in the series with PC-3, 87.4 µM in the series with K562 and > 100 µM in the series with HT-29. This molecule also gave a concentration for 50% growth inhibition (GI50) at 72 h in series [1] of 72.5 µM.
In the case of `CS/C(=N\C(=O)c1ccc2c(c1)OCO2)NC(=O)c1ccc2c(c1)OCO2`, the GI50 in the series with MCF7 is 24.6 µM; in the series on HepG2, 61.4 µM; in the series with PC-3, 28.7 µM; in the series on K562, 68 µM; with HT-29, 46.4 µM. The LC50 in the series on MCF7 was found to be 94.8 µM; in series [1] it was 9.05 µM. Also, the TGI in the series with MCF7 is 59.7 µM; in the series with HepG2, > 100 µM; in series [1] it was 5.03 µM; in the series on PC-3 it was 54.5 µM; in the series on K562, > 100 µM; in the series on HT-29, > 100 µM. Moreover, the CC50 is > 100 µM in the series with HepG2, 80.4 µM in the series on PC-3, > 100 µM in the series on K562 and > 100 µM in the series with HT-29. This molecule came in with a concentration for 50% growth inhibition (GI50) at 72 h in series [1] of 1.01 µM.
Regarding `CS/C(=N\C(=O)c1cccs1)NC(=O)c1cccs1`, the GI50 in the series on MCF7 was 44.5 µM; with HepG2, > 100 µM; in the series with PC-3, 39 µM; with K562, 72.6 µM; in the series on HT-29, 77.9 µM. Further, the figures for the LC50 (in the series on MCF7; in series [1]) were > 100 µM and 90.5 µM, respectively. Besides, the total growth inhibition concentration (TGI) in the series with MCF7 is 89 µM; with HepG2 it was > 100 µM; in series [1] it was 55.1 µM; with PC-3, 98.2 µM; in the series on K562, > 100 µM; in the series on HT-29 it was > 100 µM. Further, the CC50 with HepG2, with PC-3, in the series with K562 and with HT-29 was > 100 µM in each case. Halving of growth in series [1] (GI50 at 72 h) required 19.7 µM.
